Data reported in ChEMBL document CHEMBL4177764 (J Med Chem, 2018).
Activity calls are given as the source filed them. The calls are words filed in the database; no cut-off is given here.

Assays:
[1] = biological target: Signal transducer and activator of transcription 3 (Homo sapiens) (UniProt P40763); experiment: Inhibition of STAT3 phosphorylation at Y705 in human CHLA20 cells at 250 nM after 6 to 48 hrs in presence of ABCB1 inhibitor tariquidar by immunoblot method; type: cell-based
[2] = biological target: T1, ALK tyrosine kinase receptor (Homo sapiens, UniProt Q9UM73); experiment: Induction of ALK degradation in human Kelly cells assessed as decrease in ALK phosphorylation at Y1507 at 250 nM after 6 to 48 hrs by immunoblot method; type: cell-based
T1 sequence (Q9UM73 19-1620 limits assumed): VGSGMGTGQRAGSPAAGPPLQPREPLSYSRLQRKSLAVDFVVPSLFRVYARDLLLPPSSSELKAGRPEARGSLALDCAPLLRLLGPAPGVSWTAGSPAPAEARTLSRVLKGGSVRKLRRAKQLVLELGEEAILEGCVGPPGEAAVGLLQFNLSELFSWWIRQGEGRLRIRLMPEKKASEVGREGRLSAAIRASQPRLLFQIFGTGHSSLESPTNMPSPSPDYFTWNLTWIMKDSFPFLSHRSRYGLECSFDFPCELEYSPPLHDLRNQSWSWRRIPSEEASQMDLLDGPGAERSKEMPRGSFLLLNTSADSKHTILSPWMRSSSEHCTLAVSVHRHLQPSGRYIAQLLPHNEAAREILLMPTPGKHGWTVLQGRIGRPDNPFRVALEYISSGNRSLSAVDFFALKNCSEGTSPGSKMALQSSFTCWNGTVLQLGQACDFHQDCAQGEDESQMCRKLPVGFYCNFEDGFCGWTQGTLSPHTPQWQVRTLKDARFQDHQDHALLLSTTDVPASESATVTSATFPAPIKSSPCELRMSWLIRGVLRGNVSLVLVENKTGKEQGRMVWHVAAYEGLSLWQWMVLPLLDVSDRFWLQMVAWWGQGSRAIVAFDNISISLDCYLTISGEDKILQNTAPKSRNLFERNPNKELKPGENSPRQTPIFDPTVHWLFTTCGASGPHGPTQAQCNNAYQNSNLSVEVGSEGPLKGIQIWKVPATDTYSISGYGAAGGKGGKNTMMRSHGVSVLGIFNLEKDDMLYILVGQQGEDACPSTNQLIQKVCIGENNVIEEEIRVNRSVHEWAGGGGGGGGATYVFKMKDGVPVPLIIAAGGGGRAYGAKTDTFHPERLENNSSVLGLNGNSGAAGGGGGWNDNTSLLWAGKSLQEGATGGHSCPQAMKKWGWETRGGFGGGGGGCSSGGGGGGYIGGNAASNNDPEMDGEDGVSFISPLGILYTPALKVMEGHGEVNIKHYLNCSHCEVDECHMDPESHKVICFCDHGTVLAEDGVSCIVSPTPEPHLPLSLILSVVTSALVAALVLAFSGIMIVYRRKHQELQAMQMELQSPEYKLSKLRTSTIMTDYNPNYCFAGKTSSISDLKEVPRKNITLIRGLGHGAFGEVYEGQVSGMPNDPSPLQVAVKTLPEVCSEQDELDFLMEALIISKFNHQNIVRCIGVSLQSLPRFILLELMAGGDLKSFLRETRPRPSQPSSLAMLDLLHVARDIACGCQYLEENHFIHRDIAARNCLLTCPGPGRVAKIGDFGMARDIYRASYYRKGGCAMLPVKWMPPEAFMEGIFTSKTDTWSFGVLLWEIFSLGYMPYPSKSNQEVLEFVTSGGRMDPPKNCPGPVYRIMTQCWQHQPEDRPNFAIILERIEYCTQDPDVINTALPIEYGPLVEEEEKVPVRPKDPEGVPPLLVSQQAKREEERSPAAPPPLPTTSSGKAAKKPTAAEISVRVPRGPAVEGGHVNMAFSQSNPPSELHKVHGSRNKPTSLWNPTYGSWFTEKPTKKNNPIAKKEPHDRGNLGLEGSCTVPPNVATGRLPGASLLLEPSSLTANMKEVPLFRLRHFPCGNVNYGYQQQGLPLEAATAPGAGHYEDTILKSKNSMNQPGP

[3] = biological target: T1, ALK tyrosine kinase receptor; experiment: Induction of ALK degradation in human CHLA20 cells at 100 nM after 16 hrs in presence of pomalidomide and ABCB1 inhibitor tariquidar by immunoblot method; type: cell-based
Summary of the method: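 CHLA20 cells were kept with 125 nM tariquidar and pre-treated for 2 h with DMSO, carfilzomib, MLN4924, pomalidomide, TAE684 or LDK378. A 16 h degrader treatment followed, with immunoblot readout of ALK.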

[4] = biological target: Signal transducer and activator of transcription 3 (Homo sapiens) (UniProt P40763); experiment: Inhibition of STAT3 phosphorylation at Y705 in human Kelly cells at 250 nM after 6 to 48 hrs by immunoblot method; type: cell-based
[5] = biological target: T1, ALK tyrosine kinase receptor; experiment: Induction of ALK degradation in human KARPAS299 cells at 250 nM after 8 hrs by immunoblot method; type: cell-based
[6] = biological target: T1, ALK tyrosine kinase receptor; experiment: Induction of ALK degradation in human CHLA20 cells assessed as decrease in ALK phosphorylation at Y1507 at 250 nM after 6 to 48 hrs in presence of ABCB1 inhibitor tariquidar by immunoblot method; type: cell-based
SU-DHL-1 = experiment: Antiproliferative activity against human SU-DHL1 cells after 72 hrs by CellTiter-Glo luminescent cell viability assay; type: functional, cell-based
[7] = biological target: T1, ALK tyrosine kinase receptor; experiment: Induction of ALK degradation in human KARPAS299 cells at 250 nM after 16 hrs in presence of […] inhibitor MLN4924 by immunoblot method; type: cell-based
[8] = biological target: T2, Aurora kinase A (Homo sapiens) (UniProt O14965); experiment: Induction of aurora A degradation in human CHLA20 cells at 10 to 160 nM after 16 hrs by immunoblot method; type: cell-based
T2 sequence (whole entry): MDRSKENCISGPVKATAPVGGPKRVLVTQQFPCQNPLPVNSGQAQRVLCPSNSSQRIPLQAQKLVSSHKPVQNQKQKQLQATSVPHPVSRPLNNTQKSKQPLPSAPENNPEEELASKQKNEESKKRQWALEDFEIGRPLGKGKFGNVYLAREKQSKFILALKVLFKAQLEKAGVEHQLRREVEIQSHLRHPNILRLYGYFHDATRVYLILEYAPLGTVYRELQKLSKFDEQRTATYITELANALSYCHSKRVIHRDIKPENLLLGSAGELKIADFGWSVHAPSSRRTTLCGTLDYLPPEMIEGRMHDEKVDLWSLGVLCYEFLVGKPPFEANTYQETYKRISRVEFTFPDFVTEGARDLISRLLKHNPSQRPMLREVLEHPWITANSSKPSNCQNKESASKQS
Summary of the method: (§1)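 Kelly and CHLA20 neuroblastoma cells were treated with dose titrations for 16 h, then Aurora A was detected by immunoblot. CHLA20 cells were always co-treated with 125 nM tariquidar, an ABCB1 inhibitor.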

[9] = biological target: T2, Aurora kinase A (Homo sapiens); experiment: Induction of aurora A degradation in human KARPAS299 cells at 0.01 to 1 uM after 16 hrs by immunoblot method; type: cell-based
Summary of the method: (§2)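 H3122 (EML4-ALK NSCLC) and Karpas 299 (NPM-ALK ALCL) cells were exposed to dose titrations for 16 h. ALK and Aurora A levels were then assessed by immunoblot.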

[10] = biological target: T2, Aurora kinase A (Homo sapiens); experiment: Induction of aurora A degradation in human Kelly cells at 10 to 160 nM after 16 hrs by immunoblot method; type: cell-based; summary of the method: as §1
[11] = biological target: T2, Aurora kinase A (Homo sapiens); experiment: Induction of aurora A degradation in human NCI-H3122 cells at 0.01 to 1 uM after 16 hrs by immunoblot method; type: cell-based; summary of the method: as §2

Chain of Signal transducer and activator of transcription 3 (Homo sapiens) (P40763 whole entry): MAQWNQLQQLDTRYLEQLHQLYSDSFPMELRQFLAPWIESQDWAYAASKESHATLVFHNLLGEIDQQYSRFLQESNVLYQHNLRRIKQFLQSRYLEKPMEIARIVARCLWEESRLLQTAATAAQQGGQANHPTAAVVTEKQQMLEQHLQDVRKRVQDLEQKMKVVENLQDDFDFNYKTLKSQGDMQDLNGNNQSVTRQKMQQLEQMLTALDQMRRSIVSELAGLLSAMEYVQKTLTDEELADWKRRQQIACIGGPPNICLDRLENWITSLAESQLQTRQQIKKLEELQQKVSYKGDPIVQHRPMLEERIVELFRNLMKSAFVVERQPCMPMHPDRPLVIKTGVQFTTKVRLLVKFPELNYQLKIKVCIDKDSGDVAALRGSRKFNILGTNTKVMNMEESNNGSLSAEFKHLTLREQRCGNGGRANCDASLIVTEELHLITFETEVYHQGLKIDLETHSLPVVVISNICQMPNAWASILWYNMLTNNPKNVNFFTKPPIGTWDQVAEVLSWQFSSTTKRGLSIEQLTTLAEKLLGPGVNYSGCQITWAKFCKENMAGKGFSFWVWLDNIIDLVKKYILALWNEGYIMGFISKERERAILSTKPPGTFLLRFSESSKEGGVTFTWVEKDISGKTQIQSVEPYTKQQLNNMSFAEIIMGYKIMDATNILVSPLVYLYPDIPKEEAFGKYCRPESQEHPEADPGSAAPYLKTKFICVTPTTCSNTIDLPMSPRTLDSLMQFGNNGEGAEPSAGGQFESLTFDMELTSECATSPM

| inhibition [1] | Activity [2] | Activity [3] | inhibition [4] | Activity [5] | Activity [6] | Activity [7] | Activity [8] | Activity [9] | Activity [10] | Activity [11] | SMILES | Activity (SU-DHL-1) |
| --- | --- | --- | --- | --- | --- | --- | --- | --- | --- | --- | --- | --- |
| Active | Active | inactive | Active | Active | Active | inactive |  |  |  |  | Cc1cc(Nc2ncc(Cl)c(Nc3ccccc3S(=O)(=O)C(C)C)n2)c(OC(C)C)cc1C1CCN(CCOCCOCCNC(=O)CNc2cccc3c2C(=O)N(C2CCC(=O)NC2=O)C3=O)CC1 (stereo unspecified) | Active |
|  |  | inactive |  | Active |  | inactive | Active | Active | Active | Active | COc1cc(N2CCN(CCOCCOCCNC(=O)CNc3cccc4c3C(=O)N(C3CCC(=O)NC3=O)C4=O)CC2)ccc1Nc1ncc(Cl)c(Nc2ccccc2S(=O)(=O)C(C)C)n1 (stereo unspecified) | Active |
